# Data taken from PMC6207383 (International Journal of Nanomedicine, 2018).
# What was measured:
# HepG2-TS = experiment: CCK-8 cytotoxicity assay in HepG2 tumor spheres; format: cell-based, human
# Outline: (§1)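 Cells seeded at 5×10^3/well and left overnight at 37°C to attach. They were then exposed for 48 h to graded concentrations of each agent alone or combined at fixed molar ratios (4:1, 2:1, 1:1, 1:2, 1:4). CCK-8 was added for about 2 h and A450 read. Viability = (AE–AB)/(AC–AB)×100%, using untreated and blank wells. HepG2 were grown in DMEM/10% FBS. Spheres were grown in DMEM-F12 with B27, ITS, 20 ng/mL EGF and bFGF, dissociated with Accutase and passed through a 100-µm sieve.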
# HepG2 cells [1] = experiment: Colony formation assay; format: cell-based, human; conditions: DOX and ELC 0.01 µM, 24 hours treatment, 8–10 days growth
# Outline: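 HepG2 cells were maintained in DMEM with 10% FBS and penicillin/streptomycin at 37°C, 5% CO2. They were seeded at 1×10^5 cells/well, left overnight, then exposed 24 h to free or nanoparticle test compounds (each drug at 0.01 µM final). Cells were trypsinized, reseeded at 800 cells/well and grown 8–10 days at 37°C. Colonies were stained with 1% crystal violet for 20 min at room temperature and counted by microscope.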
# HepG2 cells [2] = experiment: Tumor sphere formation assay; format: cell-based, human; conditions: DOX and ELC 0.15 µM, 7 days
# Outline: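 Trypsinized HepG2 cells were seeded at 500 cells/well in ultra-low-attachment wells in DMEM/F12 with 1× B27, 1× ITS, 20 ng/mL EGF and 20 ng/mL bFGF, then left overnight. Cells were exposed to free or nanoparticle test compounds (each drug at 0.15 µM final). After 7 days, tumor spheres were counted by microscope.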
# HepG2 cells [3] = experiment: CCK-8 cytotoxicity assay in HepG2 cells; format: cell-based; conditions: Homo sapiens, HepG2, 48 h
# Outline: as §1
# [4] = Tissue distribution study in vivo; parameters: species or system BALB/c nude mice; conditions: iv 10 µg DiR per mouse, 2–24 hours
# Outline: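 Male BALB/c nude mice (4–6 weeks, about 20 g) bore subcutaneous right-back tumours from 2×10^6 HepG2 cells. At about 300 mm3 they were randomised to saline, free DiR or DiR-loaded nanoparticles, given as a single tail-vein injection. Imaging was under isoflurane at 745/820 nm excitation/emission, at 2, 4, 6, 8, 12 and 24 h. At 24 h, excised organs and tumours were imaged and quantified as total radiant efficiency.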
SMILES,"IC50 (HepG2-TS; HepG2-TS, 48 hours, CCK-8)",number of colonies formed (HepG2 cells [1]),tumor sphere formation (HepG2 cells [2]),IC50 (HepG2 cells [3]),"IC50 (HepG2-TS; Homo sapiens, HepG2, 48 h)",DiR signals in real-time in vivo images [4]
"COc1cccc2c1C(=O)c1c(O)c3c(c(O)c1C2=O)C[C@@](O)(C(=O)CO)C[C@@H]3O[C@H]1C[C@H](N)[C@H](O)[C@H](C)O1 [DOX, doxorubicin]",0.477 ± 0.0514 µM,reduced the formation of colonies compared with the control,decreased tumor sphere formation compared with that in the control,–,–,–
"COc1cc2c(cc1OC)CN(CCc1ccc(NC(=O)c3cccc4c(=O)c5cccc(OC)c5[nH]c34)cc1)CC2 [ELC, elacridar]",–,reduced the formation of colonies compared with the control,decreased tumor sphere formation compared with that in the control,9.27 ± 2.61 µM,13.7 ± 4.27 µM,–
CCCCCCCCCCCCCCCCCCN1/C(=C/C=C/C=C/C=C/C2=[N+](CCCCCCCCCCCCCCCCCC)c3ccccc3C2(C)C)C(C)(C)c2ccccc21.[I-] [free DiR],–,–,–,–,–,No obvious DiR signals
